Calls of active or inactive are those of the source. No cut-off for these calls is given here.
How the values were obtained:
DU-145 = experiment: Inhibition of Akt-phosphorylation in human DU145 cells at 40 uM measured after 0.5 to 2 hrs by Western blot analysis; type: cell-based
Summary of the method: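 Cells treated with 40 μM compound for different times. Floating and attached cells lysed in Tris-HCl pH 7.5/NaCl/Triton X-100/SDS for 40 min on ice. Lysates run on 10–12% SDS-PAGE and blotted to PVDF. Primary antibody applied 1 h at room temperature, detection by ECL. p-Akt quantified by densitometry and normalised to β-actin.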

[1] = Cytotoxicity against human MCF7 cells assessed as reduction in cell viability measured after 24 hrs by MTT assay; type: functional, cell-based; settings: MCF7, 24 h
Summary of the method: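 MCF-7 cells grown in MEM with glutamine, non-essential amino acids, gentamycin and 10% heat-inactivated FBS at 37°C, 5% CO2. Seeded at 10^4 cells/well and left 24 h. Compounds at various concentrations or 0.1% DMSO vehicle for 24 h. MTT added for 2 h at 37°C. Formazan read at 540 nm against untreated control. Run in triplicate, IC50 reported.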

[2] = Cytotoxicity against human PNT1A cells assessed as reduction in cell viability measured after 24 hrs by SRB assay; type: toxicity, cell-based
Summary of the method: (§1)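 DU-145 cells grown in MEM with 10% FBS, glutamine and pyruvate. PNT1A cells grown in RPMI 1640 with serum. Both seeded at 6.0 x 10^3 cells/well for 24 h, then treated 24 h with graded concentrations up to 40. Triplicate, IC50 calculated.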

[3] = Antioxidant activity assessed as H2O2 scavenging by measuring remaining dithiothreitol level after 15 mins at 0.1 equivalent by 1H NMR spectroscopy relative to control; type: functional
Summary of the method: (§2)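 Dithiothreitol oxidation by 30% H2O2 (3.0 eq) in CD3OD, catalysed by Se compound at 0.1 equiv. 1H NMR spectra taken right after H2O2 addition and then at set intervals. Remaining substrate derived from changes in signal integration.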

[4] = Antioxidant activity assessed as H2O2 scavenging by measuring remaining dithiothreitol level at 0.1 equivalent after 30 mins by 1H NMR spectroscopy relative to control; type: functional; summary of the method: as §2
[5] = Antioxidant activity assessed as H2O2 scavenging by measuring remaining dithiothreitol level at 0.1 equivalent after 3 mins by 1H NMR spectroscopy relative to control; type: functional; summary of the method: as §2
[6] = Antioxidant activity assessed as H2O2 scavenging by measuring remaining dithiothreitol level at 0.1 equivalent after 60 mins by 1H NMR spectroscopy relative to control; type: functional; summary of the method: as §2
[7] = Antioxidant activity assessed as H2O2 scavenging by measuring remaining dithiothreitol level at 0.1 equivalent after 5 mins by 1H NMR spectroscopy relative to control; type: functional; summary of the method: as §2
[8] = Cytotoxicity against human DU145 cells assessed as reduction in cell viability measured after 24 hrs by SRB assay; type: functional, cell-based; settings: DU-145, 24 h; summary of the method: as §1
[9] = Antiproliferative activity against human A549 cells; type: functional, cell-based

Row | Compound | inhibition (DU-145) | IC50 [1] [µM] | IC50 at 24 h [2] [µM] | Activity [3] [%] | Activity [4] [%] | Activity [5] [%] | Activity [6] [%] | Activity [7] [%] | IC50 [8] [µM] | IC50 [9] [µM]
1 | CC(C)CCn1[se]c2ccccc2c1=O | Active | 29 | > 40 | 42 | 28 | 77 | 13 | 58 | 30.4 | –
2 | Cn1[se]c2ccccc2c1=O | – | 32.7 | > 40 | 35 | 11 | 78 | 0 | 65 | 30.2 | –
3 | C=CCNC(=O)c1ccccc1[Se][Se]c1ccccc1C(=O)NCC=C | – | 125 | – | 12 | 0 | 59 | 0 | 36 | 20.4 | –
4 | O=C(O)c1ccc(NC(=O)c2ccccc2[Se][Se]c2ccccc2C(=O)Nc2ccc(C(=O)O)cc2)cc1 | – | – | – | – | – | – | – | – | – | 20
5 | CC(C)CCNC(=O)c1ccccc1[Se][Se]c1ccccc1C(=O)NCCC(C)C | – | > 500 | – | 38 | 31 | 65 | 21 | 49 | > 40 | –
6 | O=c1c2ccccc2[se]n1C1CCCCC1 | Active | 7.31 | > 40 | 62 | 55 | 75 | 44 | 69 | 5.71 | –
7 | C=CCn1[se]c2ccccc2c1=O | – | 25.7 | > 40 | 58 | 53 | 76 | 41 | 69 | 10.3 | –
8 | O=c1c2ccccc2[se]n1-c1ccccc1 | – | – | – | 64 | 58 | 84 | 52 | 75 | – | –
9 | O=C(NC1CCCCC1)c1ccccc1[Se][Se]c1ccccc1C(=O)NC1CCCCC1 | – | 90 | – | 75 | 65 | 92 | 54 | 85 | > 40 | –
10 | CCCCn1[se]c2ccccc2c1=O | – | 13.8 | > 40 | 41 | 32 | 81 | 29 | 59 | 20.8 | –
11 | CCCCNC(=O)c1ccccc1[Se][Se]c1ccccc1C(=O)NCCCC | – | > 500 | – | 82 | 77 | 93 | 73 | 88 | > 40 | –
